WT yeast gro inh: growth inhibition of WT yeast, mitochondrial fusion screen; mitochondrial fusion phenotypic screen, WT strain; inhibition, % at 10 µM; actives 2.1% (n = 190,000); AID 1362; in the data active means inhibition above about 58%; tested in S. cerevisiae
Lmaj promast: inhibitors of Leishmania major promastigote growth; Leishmania major promastigotes, resazurin fluorescence viability; inhibition, % at 10 µM; actives 9% (n = 200,000); AID 1063;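 further: promastigotes grown with compound for 44 hours at 28 °C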
G6PDH CS: counter-screen for G6PDH assay hits: L. mesenteroides G6PDH inhibition; Purified L. mesenteroides G6PDH, diaphorase/resazurin coupled fluorescence, 45 min; inhibition, % at 5 µM; actives 0.12% (n = 200,000); AID 1020
Diaphorase inh: diaphorase inhibition or chemical oxidation counter-screen; diaphorase resazurin-to-resorufin fluorescence, NADH, 16 min; bacterial (C. kluyveri) enzyme, not human; actives 0.69% (n = 190,000); inhibition, % at 20 µM;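 active means primary screen inhibition at 20 µM above a set limit, cut at about 50% in these data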
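Detection: fluorescence of resorufin formed from resazurin, Ex 544/Em 590 nm; test system: Clostridium kluyveri diaphorase enzyme; amount: 0.14 U/mL diaphorase, enzyme working solution; times: 16-min room-temperature incubation before reading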
Diaph act CS: counter-screen for diaphorase-based assays: diaphorase activators and chemical reducers | Diaphorase/resazurin coupled assay, resorufin fluorescence, 16 min; hits give high values; 1 = vehicle wells, 0 = NADH-free wells | activation factor at 20 µM | actives 0.005% (n = 190,000) | AID 1229;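 active means diaphorase activity raised at least twofold by the compound at 20 µM; inactive means activation factor below 2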
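System – purified diaphorase enzyme from Clostridium kluyveri · Input – enzyme 0.07 U/mL final · Also added – final NADH 0.114 mM, resazurin 0.1 mM · Measured by – fluorescence of resorufin, 544 nm excitation, 590 nm emission · Timing – 16 min enzyme reaction, ambient temperature · Measure – resorufin increase flagging diaphorase activators or reducers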
Numbers stand for hits. Sampled rows, rich in hits. Any-hit rate of the full collection: about 11%. Unless noted, no stated cut-off is given here; in the data, active means inhibition above about 50%; inactive means the rest.

Results for Cc1cc(OCCCCNC(C)C)cc(C(C)C)c1 ?
WT yeast gro inh: inactive; Lmaj promast: 97; G6PDH CS: inactive; Diaphorase inh: inactive; Diaph act CS: inactive

Results for Clc1ccccc1OCCn1ccnc1 ?
WT yeast gro inh: inactive; Lmaj promast: inactive; G6PDH CS: inactive; Diaphorase inh: inactive; Diaph act CS: inactive

How did COc1ccc(C2Cc3ccccc3C(=O)O2)cc1 (centres undefined) do in these assays?
WT yeast gro inh: inactive; Lmaj promast: inactive; G6PDH CS: inactive; Diaphorase inh: inactive; Diaph act CS: inactive

Results for Cc1cccc(C)c1NC(=O)CN(C)CC(=O)Nc1ccccc1Br ?
WT yeast gro inh: 66; Lmaj promast: inactive; G6PDH CS: inactive; Diaphorase inh: inactive; Diaph act CS: inactive

Results for Cc1ccc(S(=O)(=O)N2CCN(CCC#N)CC2)cc1 ?
WT yeast gro inh: inactive; Lmaj promast: inactive; G6PDH CS: inactive; Diaphorase inh: inactive; Diaph act CS: inactive

How did CCOC(=O)CN(C(=O)CSc1nnc(COc2ccc(OC)cc2)n1C)c1ccccc1 do in these assays?
WT yeast gro inh: inactive; Lmaj promast: inactive; G6PDH CS: inactive; Diaphorase inh: inactive; Diaph act CS: inactive

Results for CON(C)c1nc(NCC(C)C)nc(OCC#N)n1 ?
WT yeast gro inh: inactive; Lmaj promast: inactive; G6PDH CS: inactive; Diaphorase inh: inactive; Diaph act CS: inactive

What do the screens show for `COc1ccc(CCN2CN(S(=O)(=O)c3ccc(OC)cc3)c3nc4ccccc4nc32)cc1`?
WT yeast gro inh: inactive; Lmaj promast: 85; G6PDH CS: inactive; Diaphorase inh: inactive; Diaph act CS: inactive

What do the screens show for `O=C(NC(=S)Nc1ccccc1N1CCCCC1)c1ccccc1`?
WT yeast gro inh: 67; Lmaj promast: inactive; G6PDH CS: inactive; Diaphorase inh: inactive; Diaph act CS: inactive

Results for Cc1nc2nc(C)c(CCC(=O)Nc3ccc4c(c3)OCO4)c(C)n2n1 ?
WT yeast gro inh: inactive; Lmaj promast: inactive; G6PDH CS: inactive; Diaphorase inh: inactive; Diaph act CS: inactive

What do the screens show for `CCOC(=O)C(Cc1ccc(Cl)cc1Cl)c1ccno1` (centres undefined)?
WT yeast gro inh: inactive; Lmaj promast: inactive; G6PDH CS: inactive; Diaphorase inh: inactive; Diaph act CS: inactive

What do the screens show for `COc1ccc(Nc2nc(NCCO)nc(OC)n2)cc1`?
WT yeast gro inh: inactive; Lmaj promast: inactive; G6PDH CS: inactive; Diaphorase inh: inactive; Diaph act CS: inactive

Results for COc1ccc(CN=C2NC(=O)CC(C(=O)Nc3ccc([N+](=O)[O-])cc3C)S2)cc1 (centres undefined) ?
WT yeast gro inh: inactive; Lmaj promast: 86.0; G6PDH CS: inactive; Diaphorase inh: inactive; Diaph act CS: inactive

What do the screens show for `O=c1cc(CSc2nc(NCc3ccccc3)c3ccccc3n2)nc2ccc(Cl)cn12`?
WT yeast gro inh: inactive; Lmaj promast: inactive; G6PDH CS: inactive; Diaphorase inh: inactive; Diaph act CS: inactive

What do the screens show for `O=C(Cc1cccc2ccccc12)NCC1CCCO1` (centres undefined)?
WT yeast gro inh: inactive; Lmaj promast: inactive; G6PDH CS: inactive; Diaphorase inh: inactive; Diaph act CS: inactive

What do the screens show for `Nc1ccccc1-c1n[nH]c(=S)s1`?
WT yeast gro inh: inactive; Lmaj promast: inactive; G6PDH CS: inactive; Diaphorase inh: inactive; Diaph act CS: inactive

Results for O=C1c2ccccc2NC(c2cccc(O)c2)N1NS(=O)(=O)c1ccccc1 (centres undefined) ?
WT yeast gro inh: inactive; Lmaj promast: inactive; G6PDH CS: inactive; Diaphorase inh: inactive; Diaph act CS: inactive

How did Cc1ccc2nc(Cl)c(/C=N/Nc3nc(C)cc(C)n3)c(=O)n2c1 do in these assays?
WT yeast gro inh: inactive; Lmaj promast: 57; G6PDH CS: inactive; Diaphorase inh: inactive; Diaph act CS: inactive

Results for O=c1ccccn1CCOc1ccccc1Cl ?
WT yeast gro inh: inactive; Lmaj promast: inactive; G6PDH CS: inactive; Diaphorase inh: inactive; Diaph act CS: inactive

Results for CS(=O)(=O)N1CCN(c2ccc(NC(=O)c3ccc([N+](=O)[O-])o3)cc2)CC1 ?
WT yeast gro inh: inactive; Lmaj promast: 95; G6PDH CS: inactive; Diaphorase inh: inactive; Diaph act CS: inactive

How did COc1cc(/C=N/Nc2nc3ccccc3[nH]2)cc(OC)c1O do in these assays?
WT yeast gro inh: inactive; Lmaj promast: inactive; G6PDH CS: inactive; Diaphorase inh: inactive; Diaph act CS: inactive

Results for CCc1ccccc1NC(=S)N(Cc1ccco1)C(C)c1cccs1 (centres undefined) ?
WT yeast gro inh: 76.2; Lmaj promast: inactive; G6PDH CS: inactive; Diaphorase inh: inactive; Diaph act CS: inactive

What do the screens show for `Cc1c2c(n3c(nc4ccccc43)c1C#N)N(c1ccccc1)CC2`?
WT yeast gro inh: inactive; Lmaj promast: 53; G6PDH CS: inactive; Diaphorase inh: inactive; Diaph act CS: inactive

What do the screens show for `Cc1cc(N/N=C/c2ccccc2)nc(NCc2ccccc2)n1`?
WT yeast gro inh: 62; Lmaj promast: 88; G6PDH CS: inactive; Diaphorase inh: inactive; Diaph act CS: inactive

Results for Cc1nc2ccccc2n1CCc1nc2c3ccccc3nc(=S)n2[nH]1 ?
WT yeast gro inh: inactive; Lmaj promast: inactive; G6PDH CS: inactive; Diaphorase inh: 89; Diaph act CS: inactive

What do the screens show for `CC(=O)c1cccc(NC(=O)CC2S/C(=N/N=C/c3cccs3)NC2=O)c1` (centres undefined)?
WT yeast gro inh: inactive; Lmaj promast: inactive; G6PDH CS: inactive; Diaphorase inh: inactive; Diaph act CS: inactive

Results for COC(=O)c1ccc(NC(=O)C(=O)N2CCN(C(=S)NCCc3ccccc3)CC2)cc1 ?
WT yeast gro inh: inactive; Lmaj promast: 72.2; G6PDH CS: inactive; Diaphorase inh: inactive; Diaph act CS: inactive

How did O=C(N/N=C/c1ccccn1)c1ccc(Br)cc1 do in these assays?
WT yeast gro inh: inactive; Lmaj promast: 97; G6PDH CS: inactive; Diaphorase inh: inactive; Diaph act CS: inactive

Results for Cc1ccc(Nc2nc(N)c([N+](=O)[O-])c(N3CCC(C)CC3)n2)cc1C ?
WT yeast gro inh: 95.2; Lmaj promast: inactive; G6PDH CS: inactive; Diaphorase inh: inactive; Diaph act CS: inactive

What do the screens show for `Cc1ccc(CNS(=O)(=O)NCc2ccc(Cl)cc2)cc1`?
WT yeast gro inh: inactive; Lmaj promast: inactive; G6PDH CS: inactive; Diaphorase inh: inactive; Diaph act CS: inactive

Results for O=[N+]([O-])c1ccc(N/N=C/c2sc(N3CCOCC3)nc2-c2ccccc2)c(S(=O)(=O)Nc2ccccc2Cl)c1 ?
WT yeast gro inh: inactive; Lmaj promast: 69.7; G6PDH CS: inactive; Diaphorase inh: inactive; Diaph act CS: inactive

Screens from PubChem.
